The source made the active and inactive calls. No cut-off for these calls is given here.
Experiments:
Allium cepa [1] = test: Inhibition of germination of Allium cepa cv. Valenciana (onion) at 0.1 mM or 1 mM after 5 days relative to untreated control; assay type: functional
Triticum aestivum [2] = test: Inhibition of root length of Triticum aestivum cv. Cortex (wheat) at 0.1 mM or 1 mM after 5 days relative to untreated control; assay type: functional
How it was run: (§1)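 Wheat: 10 seeds per dish on filter paper with 5 mL test solution, 5 days in the dark at 25 °C, 10 replicates per concentration. Stock test solutions were 10^-3 or 10^-4 M in 10 mM MES, with lower levels made by dilution, all at pH 6.0. Parallel controls were run. Output is % difference from control.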

Triticum aestivum [3] = test: Inhibition of hypocotyl length of Triticum aestivum cv. Cortex (wheat) at 0.1 mM or 1 mM after 5 days relative to untreated control; assay type: functional; how it was run: as §1
Triticum aestivum [4] = test: Inhibition of germination of Triticum aestivum cv. Cortex (wheat) at 0.1 mM or 1 mM after 5 days relative to untreated control; assay type: functional; how it was run: as §1
Solanum lycopersicum [5] = test: Inhibition of hypocotyl length of Solanum lycopersicum cv. Tres Cantos (tomato) at 0.1 mM or 1 mM after 5 days relative to untreated control; assay type: functional
How it was run: (§2)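 Lettuce and tomato seeds, 25 per dish on filter paper, received 5 mL test solution. Incubation was 5 days in the dark at 25 °C, with four replicates per concentration. Solutions were made at 10^-3 or 10^-4 M in 10 mM MES, diluted serially, and adjusted to pH 6.0. Parallel controls were run. Results are % difference from control.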

Solanum lycopersicum [6] = test: Inhibition of root length of Solanum lycopersicum cv. Tres Cantos (tomato) at 0.1 mM or 1 mM after 5 days relative to untreated control; assay type: functional; how it was run: as §2
Lepidium sativum [7] = test: Inhibition of hypocotyl length of Lepidium sativum at 0.1 mM or 1 mM after 5 days relative to untreated control; assay type: functional
Allium cepa [8] = test: Inhibition of root length of Allium cepa cv. Valenciana (onion) at 0.1 mM or 1 mM after 5 days relative to untreated control; assay type: functional
Triticum aestivum [9] = test: Stimulation of hypocotyl length of Triticum aestivum cv. Cortex (wheat) at 0.1 mM or 1 mM after 5 days relative to untreated control; assay type: functional; how it was run: as §1
Allium cepa [10] = test: Stimulation of germination of Allium cepa cv. Valenciana (onion) at 0.1 mM or 1 mM after 5 days relative to untreated control; assay type: functional
Triticum aestivum [11] = test: Stimulation of root length of Triticum aestivum cv. Cortex (wheat) at 0.1 mM or 1 mM after 5 days relative to untreated control; assay type: functional; how it was run: as §1
Solanum lycopersicum [12] = test: Inhibition of germination of Solanum lycopersicum cv. Tres Cantos (tomato) at 0.1 mM or 1 mM after 5 days relative to untreated control; assay type: functional; how it was run: as §2
Lactuca sativa [13] = test: Inhibition of hypocotyl length of Lactuca sativa cv. Roman (lettuce) at 0.1 mM or 1 mM after 5 days relative to untreated control; assay type: functional; how it was run: as §2
Lactuca sativa [14] = test: Inhibition of root length of Lactuca sativa cv. Roman (lettuce) at 0.1 mM or 1 mM after 5 days relative to untreated control; assay type: functional; how it was run: as §2
Lactuca sativa [15] = test: Inhibition of germination of Lactuca sativa cv. Roman (lettuce) at 0.1 mM or 1 mM after 5 days relative to untreated control; assay type: functional; how it was run: as §2
Triticum aestivum [16] = test: Stimulation of germination of Triticum aestivum cv. Cortex (wheat) at 0.1 mM or 1 mM after 5 days relative to untreated control; assay type: functional; how it was run: as §1
Solanum lycopersicum [17] = test: Stimulation of hypocotyl length of Solanum lycopersicum cv. Tres Cantos (tomato) at 0.1 mM or 1 mM after 5 days relative to untreated control; assay type: functional; how it was run: as §2
Solanum lycopersicum [18] = test: Stimulation of root length of Solanum lycopersicum cv. Tres Cantos (tomato) at 0.1 mM or 1 mM after 5 days relative to untreated control; assay type: functional; how it was run: as §2
Solanum lycopersicum [19] = test: Stimulation of germination of Solanum lycopersicum cv. Tres Cantos (tomato) at 0.1 mM or 1 mM after 5 days relative to untreated control; assay type: functional; how it was run: as §2
Lepidium sativum [20] = test: Stimulation of hypocotyl length of Lepidium sativum at 0.1 mM or 1 mM after 5 days relative to untreated control; assay type: functional
Lepidium sativum [21] = test: Stimulation of root length of Lepidium sativum at 0.1 mM or 1 mM after 5 days relative to untreated control; assay type: functional
Lactuca sativa [22] = test: Stimulation of root length of Lactuca sativa cv. Roman (lettuce) at 0.1 mM or 1 mM after 5 days relative to untreated control; assay type: functional; how it was run: as §2
Lactuca sativa [23] = test: Stimulation of hypocotyl length of Lactuca sativa cv. Roman (lettuce) at 0.1 mM or 1 mM after 5 days relative to untreated control; assay type: functional; how it was run: as §2
Lactuca sativa [24] = test: Stimulation of germination of Lactuca sativa cv. Roman (lettuce) at 0.1 mM or 1 mM after 5 days relative to untreated control; assay type: functional; how it was run: as §2
Lepidium sativum [25] = test: Inhibition of root length of Lepidium sativum at 0.1 mM or 1 mM after 4 days relative to untreated control
Lepidium sativum [26] = test: Inhibition of germination of Lepidium sativum at 0.1 mM or 1 mM after 4 days relative to untreated control
Allium cepa [27] = test: Stimulation of root length of Allium cepa cv. Valenciana (onion) at 0.1 mM or 1 mM after 7 days relative to untreated control
Allium cepa [28] = test: Inhibition of hypocotyl length of Allium cepa cv. Valenciana (onion) at 0.1 mM or 1 mM after 7 days relative to untreated control
Allium cepa [29] = test: Stimulation of hypocotyl length of Allium cepa cv. Valenciana (onion) at 0.1 mM or 1 mM after 7 days relative to untreated control
Allium cepa [30] = test: Inhibition of hypocotyl length of Allium cepa cv. Valenciana (onion) at 0.1 mM or 1 mM after 5 days relative to untreated control; assay type: functional
Allium cepa [31] = test: Stimulation of hypocotyl length of Allium cepa cv. Valenciana (onion) at 0.1 mM or 1 mM after 5 days relative to untreated control; assay type: functional
Allium cepa [32] = test: Stimulation of root length of Allium cepa cv. Valenciana (onion) at 0.1 mM or 1 mM after 5 days relative to untreated control; assay type: functional
Lepidium sativum [33] = test: Inhibition of germination of Lepidium sativum at 0.1 mM or 1 mM after 5 days relative to untreated control; assay type: functional
Lepidium sativum [34] = test: Inhibition of germination of Lepidium sativum at 0.1 mM or 1 mM after 4 days relative to untreated control; set-up: scale not given: the % may be the effect or the level left
Lepidium sativum [35] = test: Inhibition of hypocotyl length of Lepidium sativum at 0.1 mM or 1 mM after 4 days relative to untreated control
Allium cepa [36] = test: Stimulation of germination of Allium cepa cv. Valenciana (onion) at 0.1 mM or 1 mM after 7 days relative to untreated control

SMILES	inhibition (Allium cepa [1])	inhibition (INH) (Triticum aestivum [2]) [%]	inhibition (INH) (Triticum aestivum [3]) [%]	inhibition (Solanum lycopersicum [5])	inhibition (Solanum lycopersicum [6])	inhibition (Lepidium sativum [7])	Activity (Triticum aestivum [9])	Activity (Triticum aestivum [11])	inhibition (INH) (Lactuca sativa [13]) [%]	inhibition (INH) (Lactuca sativa [14]) [%]	Activity (Triticum aestivum [16])	Activity (Solanum lycopersicum [17])	Activity (Solanum lycopersicum [18])	Activity (Solanum lycopersicum [19])	Activity (Lepidium sativum [20])	Activity (Lepidium sativum [21])	Activity (Lactuca sativa [22])	Activity (Lactuca sativa [23])	Activity (Lactuca sativa [24])	inhibition (INH) (Triticum aestivum [4])	also measured
C=C1C(=O)O[C@H]2[C@H]1C[C@@H](O)C(=C)[C@@H]1C[C@@H](O)C(=C)[C@@]12O	inactive	20	20	inactive	inactive	inactive	20%	20%	<20	20	inactive	inactive	inactive	<20%	inactive	inactive	20%	<20%	inactive		inhibition (Triticum aestivum [4]): inactive; inhibition (Allium cepa [8]): inactive; Activity (Allium cepa [10]): inactive; inhibition (INH) (Solanum lycopersicum [12]): <20%; inhibition (Lactuca sativa [15]): inactive; inhibition (Lepidium sativum [25]): inactive; Activity (Lepidium sativum [26]): inactive; inhibition (Lepidium sativum [26]): inactive; Activity (Allium cepa [27]): inactive; inhibition (Allium cepa [28]): inactive; Activity (Allium cepa [29]): inactive
C=C1CC[C@H]2[C@H](C)C(=O)O[C@@H]2[C@@]2(O)C(=C)[C@H](O)C[C@@H]12	inactive		20	inactive	inactive	inactive	20%	inactive	20	<20	inactive	inactive	inactive	inactive	inactive	inactive	<20%	20%	inactive		inhibition (Triticum aestivum [2]): inactive; inhibition (Triticum aestivum [4]): inactive; inhibition (Allium cepa [8]): inactive; Activity (Allium cepa [10]): inactive; inhibition (Solanum lycopersicum [12]): inactive; inhibition (Lactuca sativa [15]): inactive; inhibition (Lepidium sativum [25]): inactive; Activity (Lepidium sativum [26]): inactive; inhibition (Lepidium sativum [26]): inactive; Activity (Allium cepa [27]): inactive; inhibition (Allium cepa [28]): inactive; Activity (Allium cepa [29]): inactive
C=C1CC[C@H]2C(=C)CC[C@@H]3[C@H](OC(=O)[C@]3(O)CO)[C@@H]12	inactive			inactive	inactive	inactive	inactive	inactive	<20		<20%	inactive	inactive	<20%	inactive	inactive	inactive	<20%	inactive	<20%	inhibition (Triticum aestivum [2]): inactive; inhibition (Triticum aestivum [3]): inactive; inhibition (Allium cepa [8]): inactive; Activity (Allium cepa [10]): inactive; inhibition (INH) (Solanum lycopersicum [12]): <20%; inhibition (Lactuca sativa [14]): inactive; inhibition (Lactuca sativa [15]): inactive; inhibition (Lepidium sativum [25]): inactive; Activity (Lepidium sativum [26]): inactive; inhibition (Lepidium sativum [26]): inactive; Activity (Allium cepa [27]): inactive; inhibition (Allium cepa [28]): inactive; Activity (Allium cepa [29]): inactive
C=C1[C@@H]2[C@H]3OC(=O)C(=C)[C@@H]3CCC(=C)[C@@H]2C[C@H]1O [ISOZALUZANIN C]	inactive	>40	20				20%	>40%	<20		20%	>40%	>40%	20%	>40%	>40%	inactive	<20%	<20%	20%	inhibition (INH) (Solanum lycopersicum [5]): >40%; inhibition (INH) (Solanum lycopersicum [6]): >40%; inhibition (INH) (Allium cepa [8]): >40%; inhibition (INH) (Allium cepa [30]): >40%; Activity (Allium cepa [31]): >40%; Activity (Allium cepa [32]): >40%; inhibition (INH) (Solanum lycopersicum [12]): 20%; inhibition (INH) (Lepidium sativum [33]): >40%; inhibition (Lactuca sativa [14]): inactive; inhibition (INH) (Lactuca sativa [15]): <20%; inhibition (INH) (Lepidium sativum [25]): >40%; Activity (Lepidium sativum [34]): >40%; inhibition (INH) (Lepidium sativum [35]): >40%; Activity (Allium cepa [36]): inactive
COc1nc(C)nc(NC(=O)NS(=O)(=O)c2ccccc2OCCCl)n1 [LOGRAN]	inactive	20	20				20%	20%	>40	>40	20%	>40%	>40%	inactive	>40%	>40%	>40%	>40%	>40%	20%	inhibition (INH) (Solanum lycopersicum [5]): >40%; inhibition (INH) (Solanum lycopersicum [6]): >40%; inhibition (INH) (Allium cepa [8]): >40%; inhibition (INH) (Allium cepa [30]): >40%; Activity (Allium cepa [31]): >40%; Activity (Allium cepa [32]): >40%; inhibition (Solanum lycopersicum [12]): inactive; inhibition (INH) (Lepidium sativum [33]): 20%; inhibition (INH) (Lactuca sativa [15]): >40%; inhibition (INH) (Lepidium sativum [25]): >40%; Activity (Lepidium sativum [34]): 20%; inhibition (INH) (Lepidium sativum [35]): >40%; Activity (Allium cepa [36]): inactive
C=C1CC[C@H]2C(=C)CC[C@@H]3[C@H](OC(=O)[C@H]3CO)[C@@H]12	inactive	20	20				20%	20%		20	<=20%	>40%	>40%	inactive	>40%	>40%	20%	inactive	<20%	<=20%	inhibition (INH) (Solanum lycopersicum [5]): >40%; inhibition (INH) (Solanum lycopersicum [6]): >40%; inhibition (INH) (Allium cepa [8]): >40%; inhibition (INH) (Allium cepa [30]): >40%; Activity (Allium cepa [31]): >40%; Activity (Allium cepa [32]): >40%; inhibition (Solanum lycopersicum [12]): inactive; inhibition (INH) (Lepidium sativum [33]): <20%; inhibition (Lactuca sativa [13]): inactive; inhibition (INH) (Lactuca sativa [15]): <20%; inhibition (INH) (Lepidium sativum [25]): >40%; Activity (Lepidium sativum [34]): <20%; inhibition (INH) (Lepidium sativum [35]): >40%; Activity (Allium cepa [36]): inactive

— ChEMBL document CHEMBL3045304, “Sesquiterpene lactones with potential use as natural herbicide models. 2. guaianolides” (2000)
